In experiment [1] the test system is Mast/stem cell growth factor receptor Kit (Homo sapiens), P10721 [V559D,V654A]. In words: Inhibition of KIT V559D,V654A mutant at 1 uM. The essentials: (§1)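 Single-concentration screen on the Ambit KINOMEscan platform, run against a panel of 250–400 kinases. Per-kinase inhibition was also summarized as S(90), the fraction of kinases inhibited by more than 90%.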

In experiment [2] the target is Serine/threonine-protein kinase Nek6 (Homo sapiens) (UniProt Q9HC98). In words: Inhibition of NEK6 at 1 uM.
Chain of Serine/threonine-protein kinase Nek6 (Homo sapiens) (Q9HC98 whole entry, the tested form may be a part): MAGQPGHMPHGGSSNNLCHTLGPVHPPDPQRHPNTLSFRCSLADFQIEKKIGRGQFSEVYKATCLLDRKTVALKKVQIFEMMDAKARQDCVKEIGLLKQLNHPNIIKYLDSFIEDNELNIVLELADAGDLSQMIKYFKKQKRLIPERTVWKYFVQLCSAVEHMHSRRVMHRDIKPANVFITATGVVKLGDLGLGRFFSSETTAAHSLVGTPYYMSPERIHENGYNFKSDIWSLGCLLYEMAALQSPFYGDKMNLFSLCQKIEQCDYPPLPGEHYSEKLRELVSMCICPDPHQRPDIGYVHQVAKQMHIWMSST
In experiment [3] the target is Ribosomal protein S6 kinase alpha-1 (Homo sapiens) (UniProt Q15418). The experiment in a line: Inhibition of RPS6KA1 C-terminal domain2 at 1 uM.
Experiment [4] addresses Tyrosine-protein kinase receptor UFO (Homo sapiens) (UniProt P30530). The experiment in a line: Inhibition of AXL at 1 uM. The essentials:
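Ambit KINOMEscan screen at a single concentration across a 250–400 kinase panel, recorded as percent inhibition. Selectivity was expressed as S(90), the fraction of kinases inhibited >90%.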

Experiment [5] concerns the target Epidermal growth factor receptor (Homo sapiens) (UniProt P04626+P00533+Q15303+P21860). The experiment in a line: Inhibition of EGFR L747-T751del, Sins mutant at 1 uM. In kind it is protein assay. The essentials:
(§2)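 Single-concentration screen using Ambit Bioscience KINOMEscan technology across a panel of 250–400 kinases. Per-kinase inhibition from this screen was summarized as S(90), the fraction of kinases inhibited by more than 90%.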

Experiment [6] has as its target Mitogen-activated protein kinase 3 (Homo sapiens) (UniProt P27361). In words: Inhibition of ERK1 at 1 uM. Put shortly:
as §2

Experiment [7] deals with Vascular endothelial growth factor receptor 1 (Homo sapiens) (UniProt P17948). The experiment in a line: Inhibition of FLT1 at 1 uM. The essentials:
as §1

Experiment [8] concerns the target Serine/threonine-protein kinase OSR1 (Homo sapiens) (UniProt O95747). In words: Inhibition of OSR1 at 1 uM.
In experiment [9] the target is T1, Serine/threonine-protein kinase TBK1 (Homo sapiens) (UniProt Q9UHD2).
T1 sequence (whole entry): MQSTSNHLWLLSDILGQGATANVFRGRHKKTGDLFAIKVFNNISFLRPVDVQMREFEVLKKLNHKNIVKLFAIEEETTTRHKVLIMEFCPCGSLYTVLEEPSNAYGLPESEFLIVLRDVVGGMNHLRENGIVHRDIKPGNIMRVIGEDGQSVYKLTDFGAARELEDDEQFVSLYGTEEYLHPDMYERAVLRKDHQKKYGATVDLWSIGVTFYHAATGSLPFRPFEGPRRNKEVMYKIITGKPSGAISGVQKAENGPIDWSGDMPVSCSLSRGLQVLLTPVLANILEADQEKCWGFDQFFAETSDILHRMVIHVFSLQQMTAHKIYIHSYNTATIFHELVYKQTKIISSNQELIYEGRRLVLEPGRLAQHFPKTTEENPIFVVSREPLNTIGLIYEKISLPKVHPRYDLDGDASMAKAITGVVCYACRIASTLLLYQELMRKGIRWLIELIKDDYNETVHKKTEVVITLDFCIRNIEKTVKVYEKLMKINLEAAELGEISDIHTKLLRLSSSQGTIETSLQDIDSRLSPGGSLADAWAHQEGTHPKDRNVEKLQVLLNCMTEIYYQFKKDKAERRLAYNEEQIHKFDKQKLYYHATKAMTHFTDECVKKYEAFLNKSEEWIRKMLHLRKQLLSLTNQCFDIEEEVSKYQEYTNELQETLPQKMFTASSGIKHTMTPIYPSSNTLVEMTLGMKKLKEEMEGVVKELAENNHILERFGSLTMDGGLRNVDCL
The experiment in a line: Inhibition of TBK1 at 1 uM.

In experiment [10] the target is T2, Rhodopsin kinase GRK1 (Homo sapiens) (UniProt Q15835).
T2 sequence (whole entry): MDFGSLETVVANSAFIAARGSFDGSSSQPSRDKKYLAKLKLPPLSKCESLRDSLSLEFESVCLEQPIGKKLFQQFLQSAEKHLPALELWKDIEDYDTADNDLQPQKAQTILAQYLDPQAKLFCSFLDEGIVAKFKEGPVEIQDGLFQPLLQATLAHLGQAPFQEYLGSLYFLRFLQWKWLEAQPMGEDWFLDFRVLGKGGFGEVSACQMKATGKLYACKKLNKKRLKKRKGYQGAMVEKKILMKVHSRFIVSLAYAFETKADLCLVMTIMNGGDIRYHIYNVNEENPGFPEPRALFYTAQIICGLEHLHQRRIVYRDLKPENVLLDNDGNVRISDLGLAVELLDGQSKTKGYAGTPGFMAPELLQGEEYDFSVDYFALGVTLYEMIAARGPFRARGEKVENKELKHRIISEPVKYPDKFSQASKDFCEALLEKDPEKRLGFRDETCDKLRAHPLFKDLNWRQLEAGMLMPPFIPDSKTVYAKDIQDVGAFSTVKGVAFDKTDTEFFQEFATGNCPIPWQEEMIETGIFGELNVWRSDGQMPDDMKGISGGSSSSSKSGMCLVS
The experiment in a line: Inhibition of GRK1 at 1 uM.

Experiment [11] has as its target T3, Homeodomain-interacting protein kinase 4 (Homo sapiens) (UniProt Q8NE63).
T3 sequence (whole entry): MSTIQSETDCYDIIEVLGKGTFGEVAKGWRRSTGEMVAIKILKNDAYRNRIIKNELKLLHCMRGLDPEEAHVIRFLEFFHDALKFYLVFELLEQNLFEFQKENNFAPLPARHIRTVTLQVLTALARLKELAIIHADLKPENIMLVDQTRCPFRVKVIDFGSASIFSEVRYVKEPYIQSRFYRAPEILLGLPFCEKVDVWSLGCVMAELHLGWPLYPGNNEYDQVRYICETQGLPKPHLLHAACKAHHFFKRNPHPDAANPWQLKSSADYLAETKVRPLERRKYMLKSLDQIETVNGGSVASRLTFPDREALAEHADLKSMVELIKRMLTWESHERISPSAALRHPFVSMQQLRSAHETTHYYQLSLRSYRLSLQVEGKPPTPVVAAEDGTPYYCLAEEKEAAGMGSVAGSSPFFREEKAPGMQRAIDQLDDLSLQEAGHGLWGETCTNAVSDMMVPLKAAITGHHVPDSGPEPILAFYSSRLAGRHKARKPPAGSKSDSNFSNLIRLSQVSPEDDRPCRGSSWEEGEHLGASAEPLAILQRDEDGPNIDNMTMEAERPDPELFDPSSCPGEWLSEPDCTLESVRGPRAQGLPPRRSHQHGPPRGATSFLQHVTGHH
In words: Inhibition of HIPK4 at 1 uM.

Broadly, the inhibition is the relative decrease from the control value, in per cent.

Chain of Mitogen-activated protein kinase 3 (Homo sapiens) (P27361 whole entry): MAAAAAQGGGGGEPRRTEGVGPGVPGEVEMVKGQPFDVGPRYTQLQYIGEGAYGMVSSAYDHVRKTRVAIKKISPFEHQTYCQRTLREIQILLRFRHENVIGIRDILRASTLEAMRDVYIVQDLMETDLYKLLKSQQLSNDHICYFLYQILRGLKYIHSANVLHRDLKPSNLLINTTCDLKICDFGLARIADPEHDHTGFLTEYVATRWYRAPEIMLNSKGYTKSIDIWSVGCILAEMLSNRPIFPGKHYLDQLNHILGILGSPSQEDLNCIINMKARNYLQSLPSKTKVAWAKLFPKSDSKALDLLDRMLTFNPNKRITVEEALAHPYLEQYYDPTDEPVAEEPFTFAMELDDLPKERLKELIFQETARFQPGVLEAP
Chain of Mast/stem cell growth factor receptor Kit (Homo sapiens), P10721 [V559D,V654A] (P10721 whole entry V559D/V654A): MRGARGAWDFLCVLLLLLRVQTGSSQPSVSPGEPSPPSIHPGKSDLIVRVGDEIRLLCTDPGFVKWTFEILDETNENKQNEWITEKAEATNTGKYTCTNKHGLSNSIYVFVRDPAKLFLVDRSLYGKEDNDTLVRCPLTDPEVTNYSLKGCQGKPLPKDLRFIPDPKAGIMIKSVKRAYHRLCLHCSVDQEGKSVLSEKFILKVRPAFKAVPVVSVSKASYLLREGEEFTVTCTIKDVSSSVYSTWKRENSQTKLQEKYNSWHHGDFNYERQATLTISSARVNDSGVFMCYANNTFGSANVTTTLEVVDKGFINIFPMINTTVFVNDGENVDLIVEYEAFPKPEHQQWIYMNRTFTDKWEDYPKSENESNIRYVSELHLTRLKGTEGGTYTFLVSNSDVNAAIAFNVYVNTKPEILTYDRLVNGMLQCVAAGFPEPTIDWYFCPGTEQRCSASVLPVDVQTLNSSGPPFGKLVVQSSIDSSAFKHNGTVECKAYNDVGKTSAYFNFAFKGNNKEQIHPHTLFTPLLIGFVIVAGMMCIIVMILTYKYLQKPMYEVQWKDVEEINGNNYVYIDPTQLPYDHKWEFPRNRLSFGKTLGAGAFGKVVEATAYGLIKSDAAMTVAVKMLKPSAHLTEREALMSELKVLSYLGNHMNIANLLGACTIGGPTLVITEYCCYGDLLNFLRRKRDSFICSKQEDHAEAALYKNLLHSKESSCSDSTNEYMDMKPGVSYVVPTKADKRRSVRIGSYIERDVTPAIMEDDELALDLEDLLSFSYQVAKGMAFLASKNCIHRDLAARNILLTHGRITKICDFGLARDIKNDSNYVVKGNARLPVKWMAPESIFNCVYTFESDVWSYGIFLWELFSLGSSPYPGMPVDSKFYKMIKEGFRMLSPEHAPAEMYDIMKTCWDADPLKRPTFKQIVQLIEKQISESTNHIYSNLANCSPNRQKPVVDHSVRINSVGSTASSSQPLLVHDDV
Chain of Vascular endothelial growth factor receptor 1 (Homo sapiens) (P17948 whole entry): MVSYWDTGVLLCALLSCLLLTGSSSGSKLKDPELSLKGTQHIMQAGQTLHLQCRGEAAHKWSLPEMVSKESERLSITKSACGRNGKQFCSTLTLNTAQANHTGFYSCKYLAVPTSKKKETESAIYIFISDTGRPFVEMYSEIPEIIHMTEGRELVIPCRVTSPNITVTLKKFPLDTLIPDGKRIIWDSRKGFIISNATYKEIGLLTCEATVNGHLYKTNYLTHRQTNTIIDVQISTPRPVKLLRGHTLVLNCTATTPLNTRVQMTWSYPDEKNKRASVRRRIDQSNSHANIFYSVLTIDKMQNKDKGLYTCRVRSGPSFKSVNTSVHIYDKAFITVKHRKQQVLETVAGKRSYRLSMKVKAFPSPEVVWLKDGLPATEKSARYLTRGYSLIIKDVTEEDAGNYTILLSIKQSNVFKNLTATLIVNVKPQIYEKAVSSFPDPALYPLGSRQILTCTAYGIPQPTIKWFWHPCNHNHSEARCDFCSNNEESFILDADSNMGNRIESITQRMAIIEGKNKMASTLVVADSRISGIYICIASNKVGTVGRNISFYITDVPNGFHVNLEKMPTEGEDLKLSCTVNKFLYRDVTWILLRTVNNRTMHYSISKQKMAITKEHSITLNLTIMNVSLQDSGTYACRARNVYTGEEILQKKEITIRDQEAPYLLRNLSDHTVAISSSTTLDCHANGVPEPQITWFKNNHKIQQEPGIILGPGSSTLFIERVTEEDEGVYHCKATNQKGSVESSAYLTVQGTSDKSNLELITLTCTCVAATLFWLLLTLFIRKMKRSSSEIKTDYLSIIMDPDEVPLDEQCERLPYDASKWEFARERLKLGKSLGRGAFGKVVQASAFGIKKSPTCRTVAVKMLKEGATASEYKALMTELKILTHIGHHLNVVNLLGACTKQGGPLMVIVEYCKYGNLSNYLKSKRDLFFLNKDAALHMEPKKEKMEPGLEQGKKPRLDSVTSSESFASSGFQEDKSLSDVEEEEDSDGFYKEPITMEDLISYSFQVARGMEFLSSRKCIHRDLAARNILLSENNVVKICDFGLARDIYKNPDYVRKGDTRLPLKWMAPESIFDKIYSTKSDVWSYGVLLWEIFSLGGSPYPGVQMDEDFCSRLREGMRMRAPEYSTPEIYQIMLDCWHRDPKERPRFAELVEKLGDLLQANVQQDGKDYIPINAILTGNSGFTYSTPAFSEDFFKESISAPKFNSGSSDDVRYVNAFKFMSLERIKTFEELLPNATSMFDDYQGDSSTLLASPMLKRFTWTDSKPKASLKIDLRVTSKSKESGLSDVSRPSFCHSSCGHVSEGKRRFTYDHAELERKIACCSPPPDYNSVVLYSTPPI
Chain of Tyrosine-protein kinase receptor UFO (Homo sapiens) (P30530 whole entry): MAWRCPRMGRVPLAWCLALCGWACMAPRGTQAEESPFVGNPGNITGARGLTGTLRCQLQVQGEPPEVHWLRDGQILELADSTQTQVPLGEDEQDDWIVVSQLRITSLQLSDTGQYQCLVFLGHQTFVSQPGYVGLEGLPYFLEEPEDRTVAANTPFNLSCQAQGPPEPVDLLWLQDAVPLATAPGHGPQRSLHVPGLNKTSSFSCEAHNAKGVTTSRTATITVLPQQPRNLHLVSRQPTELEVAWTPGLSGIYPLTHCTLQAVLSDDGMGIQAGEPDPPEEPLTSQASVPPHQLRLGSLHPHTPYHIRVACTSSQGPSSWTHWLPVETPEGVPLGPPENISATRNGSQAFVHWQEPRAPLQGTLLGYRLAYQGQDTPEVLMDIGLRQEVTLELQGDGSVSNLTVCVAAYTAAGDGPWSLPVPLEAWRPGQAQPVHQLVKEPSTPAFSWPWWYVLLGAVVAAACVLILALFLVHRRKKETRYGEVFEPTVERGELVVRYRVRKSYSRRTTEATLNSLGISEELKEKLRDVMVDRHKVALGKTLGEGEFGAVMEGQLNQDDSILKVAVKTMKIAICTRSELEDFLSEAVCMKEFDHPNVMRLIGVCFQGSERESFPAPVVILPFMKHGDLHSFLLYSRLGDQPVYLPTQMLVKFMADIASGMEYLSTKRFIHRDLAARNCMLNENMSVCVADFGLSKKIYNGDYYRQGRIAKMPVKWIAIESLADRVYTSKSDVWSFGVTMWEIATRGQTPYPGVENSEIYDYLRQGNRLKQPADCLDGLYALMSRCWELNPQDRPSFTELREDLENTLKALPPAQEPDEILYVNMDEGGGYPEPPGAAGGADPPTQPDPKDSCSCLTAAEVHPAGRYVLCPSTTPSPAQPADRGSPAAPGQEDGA
Chain of Serine/threonine-protein kinase OSR1 (Homo sapiens) (O95747 2-527 limits assumed): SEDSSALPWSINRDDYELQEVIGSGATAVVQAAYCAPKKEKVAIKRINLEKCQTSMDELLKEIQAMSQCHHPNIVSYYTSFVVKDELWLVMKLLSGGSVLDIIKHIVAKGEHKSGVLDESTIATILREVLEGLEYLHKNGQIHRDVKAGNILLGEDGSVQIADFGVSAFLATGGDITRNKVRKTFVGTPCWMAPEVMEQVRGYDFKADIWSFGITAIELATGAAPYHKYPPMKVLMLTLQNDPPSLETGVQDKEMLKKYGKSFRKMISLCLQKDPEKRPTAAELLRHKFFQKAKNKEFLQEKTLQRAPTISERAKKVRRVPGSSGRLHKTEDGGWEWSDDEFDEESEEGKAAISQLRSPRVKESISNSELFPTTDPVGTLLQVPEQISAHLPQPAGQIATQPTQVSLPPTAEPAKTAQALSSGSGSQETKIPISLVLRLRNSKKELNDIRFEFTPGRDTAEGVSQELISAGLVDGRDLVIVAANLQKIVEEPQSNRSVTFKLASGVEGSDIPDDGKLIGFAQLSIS

With `O=C(c1ccc(-c2cnc3c(c2)N(Cc2cc(Cl)ccc2C(F)(F)F)CCN3)cc1)N1CCCCC1`, the inhibition in experiment [1], in [2], in experiment [3], in [4], in experiment [5] and in [6] was less than 50% each time. The inhibition in experiment [7] is less than 50%.

Consider `CN1CCN(c2ccc(-c3cnc4c(c3)N(Cc3c(F)ccc(F)c3Cl)CCN4)cn2)CC1`, for which the inhibition in experiment [1], in experiment [2], in experiment [8], in experiment [3], in [9] and in [4] was less than 50% each time. Also, the inhibition in [5], in experiment [6], in [7], in [10] and in experiment [11] was less than 50% throughout.

As for `COC1CCN(C(=O)c2ccc(-c3cnc4c(c3)N(Cc3cc(Cl)ccc3C(F)(F)F)CCN4)cc2)CC1`, the inhibition in experiment [1], in [2], in experiment [3], in [4], in experiment [5] and in experiment [6] was less than 50% each time. For the same compound, the inhibition in experiment [7] is less than 50%.

With `O=C(O)c1ccc(-c2cnc3c(c2)N(Cc2cc(Cl)ccc2C(F)(F)F)CCN3)cc1`, the inhibition in [1], in [2], in experiment [3], in experiment [4], in experiment [5] and in experiment [6] was less than 50% each time. The inhibition in experiment [7] was less than 50%.

Take `FC(F)(F)c1ccc(Cl)cc1CN1CCNc2ncc(-c3ccnc(N4CCNCC4)c3)cc21`: the inhibition in experiment [1], in [2], in experiment [8], in experiment [3], in experiment [9] and in experiment [4] was less than 50% throughout. In addition, the inhibition in [5], in [6], in experiment [7], in experiment [10] and in experiment [11] was less than 50% each time.

`CN1CCN(c2ccc(-c3cnc4c(c3)N(Cc3cc(Cl)ccc3Cl)CCN4)cn2)CC1`: the inhibition in experiment [1], in experiment [2], in experiment [8], in experiment [3], in experiment [9] and in experiment [4] was less than 50% in each case. Also, the inhibition in [5], in [6], in experiment [7], in [10] and in [11] was less than 50% in each case.

On to `O=C(c1ccc(-c2cnc3c(c2)N(Cc2cc(Cl)ccc2C(F)(F)F)CCN3)cc1)N1CCC(N2CCCC2)CC1`, for which the inhibition in [1] was less than 50%; in experiment [2], less than 50%; in experiment [3], less than 50%; in experiment [4], 93%; in experiment [5] it was less than 50%; in [6], less than 50%. Also, in experiment [7], the inhibition was less than 50%.

Turning to `CN1CCN(c2ccc(-c3cnc4c(c3)N(Cc3cc(Cl)ccc3C(F)(F)F)CCN4)cn2)CC1`, the inhibition in [1], in experiment [2], in experiment [8], in experiment [3], in experiment [9] and in experiment [4] was less than 50% in each case. The inhibition in [5], in experiment [6], in experiment [7], in experiment [10] and in [11] was less than 50% in each case.

Turning to `CC(=O)N1CCN(c2cc(-c3cnc4c(c3)N(Cc3cc(Cl)ccc3C(F)(F)F)CCN4)ccn2)CC1`, the inhibition in experiment [1], in experiment [2], in [8], in experiment [3], in experiment [9] and in experiment [4] was less than 50% each time. Further, the inhibition in [5], in experiment [6], in experiment [7], in experiment [10] and in experiment [11] was less than 50% throughout.

Regarding `CN1CCN(c2ccc(-c3cnc4c(c3)N(Cc3cc(F)ccc3F)CCN4)cn2)CC1`, the inhibition in [1], in experiment [2], in experiment [8], in experiment [3], in experiment [9] and in [4] was less than 50% in each case. In addition, the inhibition in experiment [5], in experiment [6], in experiment [7], in experiment [10] and in [11] was less than 50% each time.

Source of the values: ChEMBL document CHEMBL1165965, “Synthesis and structure-activity relationships of 1,2,3,4-tetrahydropyrido[2,3-b]pyrazines as potent and selective inhibitors of the anaplastic lymphoma kinase” (Bioorg Med Chem, 2010).
